Hits are enriched below; roughly 0.57% of the tested compounds scored in any of these assays.
p-CIP stab down: compounds decreasing mouse p/CIP protein stability; hit rate 0.01% among 290,000; decrease of EGFP signal, % at 10 µM; F442A p/CIP-EGFP cells, EGFP fluorescence, 16 h; AID 1984; Q05BA5;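 active = EGFP signal decrease of at least 30% at 10 µM or well 3 SD below plate mean, unless failing retest; inactive = the rest, including hits failing retest or dose response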
VLA-4 inh: inhibition in a human VLA-4 binding assay; P13612; inhibition, % (about 7 µM as worked out from the volumes in the protocol); VLA-4 expressing cells, ligand binding flow cytometry; AID 2557; hit rate 0.2% among 330,000; in the data active = inhibition above about 50%
Target sequence (P13612 whole entry, looked up): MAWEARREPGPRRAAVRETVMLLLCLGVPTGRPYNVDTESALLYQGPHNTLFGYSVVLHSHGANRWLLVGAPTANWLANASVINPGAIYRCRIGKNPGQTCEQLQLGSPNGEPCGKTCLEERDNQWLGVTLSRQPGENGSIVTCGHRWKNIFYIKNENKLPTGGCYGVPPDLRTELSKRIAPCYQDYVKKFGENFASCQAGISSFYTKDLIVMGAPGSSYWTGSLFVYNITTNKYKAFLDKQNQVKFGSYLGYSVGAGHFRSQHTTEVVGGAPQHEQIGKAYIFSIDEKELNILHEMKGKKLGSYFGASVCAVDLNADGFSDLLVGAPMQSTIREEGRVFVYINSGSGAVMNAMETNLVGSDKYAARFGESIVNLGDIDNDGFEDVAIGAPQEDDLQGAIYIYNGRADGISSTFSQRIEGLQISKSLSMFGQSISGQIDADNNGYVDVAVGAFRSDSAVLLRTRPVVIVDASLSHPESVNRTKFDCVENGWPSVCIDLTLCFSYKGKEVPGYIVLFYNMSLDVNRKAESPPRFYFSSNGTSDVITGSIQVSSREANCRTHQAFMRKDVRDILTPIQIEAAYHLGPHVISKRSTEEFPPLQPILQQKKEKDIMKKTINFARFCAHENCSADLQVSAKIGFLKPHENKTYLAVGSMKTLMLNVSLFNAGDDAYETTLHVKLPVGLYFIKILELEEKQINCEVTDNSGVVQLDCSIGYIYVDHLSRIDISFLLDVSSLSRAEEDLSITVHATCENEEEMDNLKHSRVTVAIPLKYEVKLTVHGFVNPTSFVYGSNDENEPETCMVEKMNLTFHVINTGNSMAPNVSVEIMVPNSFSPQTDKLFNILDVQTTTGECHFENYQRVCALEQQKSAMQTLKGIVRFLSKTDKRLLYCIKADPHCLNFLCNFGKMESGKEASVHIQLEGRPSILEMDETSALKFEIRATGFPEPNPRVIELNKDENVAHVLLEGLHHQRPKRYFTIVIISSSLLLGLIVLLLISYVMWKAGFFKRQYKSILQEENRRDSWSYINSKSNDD
Arr AP2 block: inhibitors of human beta-arrestin and AP2 interaction; FITC-arrestin peptide / GST-AP2 beads, flow cytometry; AP2 beta2 appendage carries R879A mutation; inhibition, % at 10 µM; hit rate 0.31% among 340,000; AID 504490;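 active = inhibition above a set limit, near 3 SD of compounds lacking own fluorescence, cut at about 54% in these data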;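 also: plate controls were DMSO wells for no effect and 5 µM unlabelled arrestin peptide for full effect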
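Material – AP2 appendage R879A on GSH beads · Buffer or medium – PBS with 0.05% Tween 20 and 0.1% BSA · Probe or stimulus – fluorescein-tagged arrestin peptide at 50 nM final · Incubation – compound with beads 12 min RT, then probe 1 h RT · Detection – high-throughput flow cytometry of beads, ex 488, em 535 nm · Evaluation – percent response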
GASC-1 inh: blocks human GASC-1 demethylase activity; inhibition, % at 2.35 µM; GST-JMJD2C(1-420) H3K9me3 demethylation, DELFIA europium; hit rate 0.069% among 330,000; Q9H3R0;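 active = more than half of a compound's replicate wells show inhibition beyond 50%, single wells judged on their own value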;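 also: signal counts dimethyl H3K9 product captured on neutravidin plate; 0% = median of DMSO wells and 100% = 0.3 times that DMSO median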
Arr AP2 CP1: inhibitors of human beta-arrestin and AP2 interaction; shares compounds with Arr AP2 block; hit rate 2% among 1,300; inhibition, % at 10 µM; GST-AP2 beads, FITC arrestin peptide binding, flow cytometry; GST-fused beta2-adaptin appendage, R879A mutant;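 active = inhibition above a set limit, roughly 3 SD of non-fluorescent compound noise, cut at about 38% in these data; inactive = inhibition at or below that limit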;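 also: loss of bead fluorescence from 50 nM FITC arrestin peptide bound to appendage; 0% = negative control wells and 100% = excess unlabelled arrestin peptide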
GST GSH counter: GST-GSH bead binding interference, counter-screen; AID 588338; GST-fluorescein binding to GSH beads, fluorescence; shares compounds with Arr AP2 block; inhibition, % at 10 µM; hit rate 2% among 1,300;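 active = inhibition above 50%, about 3 SD of the inhibition seen with non-fluorescent compounds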;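 also: fluorescein maleimide labelled GST captured on 4 micron glutathione beads; higher means more loss of bead fluorescence from quenching or blocked binding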
* marks the source's active call; other numbers are inactive results; x = no result given.

SMILES | p-CIP stab down | VLA-4 inh | Arr AP2 block | GASC-1 inh | Arr AP2 CP1 | GST GSH counter
CC1(C)C2CC=C(/C=N/NC(=O)c3ccc(O)cc3)C1C2 (stereo not drawn) | -1.2 | -1.4 | 0.4 | -4.3 | x | x
O=C(OCC(=O)N1CCCC1)c1ccc(O)cc1 | -6.1 | -5.9 | -8.1 | 1.8 | x | x
Cc1cc(C)nc(NS(=O)(=O)c2ccc(-n3cccc3)cc2)n1 | -0.8 | 1.8 | 4.0 | -11.4 | x | x
COc1cccc(/C(C)=N/NC(=O)Cc2c(C)[nH][nH]c2=O)c1 | 1.3 | -7.2 | 3.9 | 7.8 | x | x
O=C(O)Cc1csc(-c2cccc(F)c2)n1 | 6.3 | -2.2 | 9.1 | -2.2 | x | x
COC(=O)c1ccc(NC(=O)Nc2ccc(F)cc2)cc1 | -0.1 | 7.2 | 0.5 | 23.9 | x | x
CCOc1ccc(S(=O)(=O)N2CCN(C)CC2)cc1NC(=O)c1ccccc1F | -10.8 | 1.6 | 1.9 | -11.6 | x | x
COc1ccccc1NC(=O)C1=C(C)NC(SCC(=O)c2ccc(C)cc2)=C(C#N)C1c1ccco1 (stereo not drawn) | -30.8 | x | x | x | x | x
CC1CC(C)CN(CCCNC(=O)CN2C(=O)CSc3ccc(S(=O)(=O)N4CCOCC4)cc32)C1 (stereo not drawn) | -8.6 | 10.9 | -1.8 | 2.1 | x | x
CC(Cc1ccccn1)NC(=O)c1ccc(OC2CCN(Cc3ccccn3)CC2)cc1 (stereo not drawn) | 2.1 | -7.2 | 61.7* | -0.6 | 11.0 | 0.9
COc1ccc(OCCCC(=O)Nc2ccc3c(c2)OCO3)cc1 | 2.6 | -12.4 | 62.1* | -11.0 | 1.6 | 1.1
COc1ccc(NC(=O)c2cc(C)nc3ccccc23)cc1S(=O)(=O)N1CCOCC1 | x | -10.1 | 6.0 | -0.2 | -9.6 | -4.8
COc1ccc(OC)c(S(=O)(=O)CC(=O)c2cc3ccc(OC)cc3oc2=O)c1 | -11.9 | 12.7 | 13.0 | 1.1 | x | x
CCOC(=O)Cn1c(=NC(=O)c2cccs2)sc2cc(C(=O)OC)ccc21 | -0.8 | 4.3 | 106.4* | -6.8 | -4.9 | x
O=C(CC(=O)c1ccccc1)Nc1ccccc1C(F)(F)F | 1.6 | 10.6 | 10.7 | 1.2 | 12.6 | 3.4
O=C(Nc1nnc(C2=COCCO2)o1)C1CCCCC1 | 15.7 | -1.7 | 59.4* | 8.4 | 4.3 | 0.6
COC(=O)c1c(NC(=O)CSc2ncnc3c2cnn3-c2ccccc2Cl)sc2c1CCCC2 | -11.3 | -0.2 | -5.3 | -2.0 | x | x
CS/C(=N\S(=O)(=O)c1cccs1)Nc1ccc(N2CCOCC2)cc1 | -3.4 | 4.7 | 0.1 | -0.8 | x | x
COc1ccc2c(c1)NC(=O)CC(c1ccccc1)=N2 | 4.2 | 15.7 | 4.2 | 1.9 | x | x
CC(C)(O)C#Cc1ccc(C(=O)N2CCCC(CCC(=O)NCc3ccccc3F)C2)cc1 (stereo not drawn) | -21.9 | -104.9 | 38.0 | 0.8 | x | x
COCCCn1c(C)nnc1SCC(=O)NCc1ccco1 | 0.2 | -3.1 | 54.5* | 1.1 | 5.8 | 0.1
CCOC(=O)N1CCN(C(=O)COC(=O)Cc2ccc(OC)cc2)CC1 | 4.6 | 0.3 | 21.4 | -6.3 | x | x
COc1ccc(N2CCN(C(=O)COC(=O)Cc3ccc(F)cc3)CC2)cc1 | x | -3.7 | 24.8 | -11.4 | x | x
CCOC(=O)C1=C(C)C2C3C(=O)N(c4ccccc4C)C(=O)C3C1(C)C1C(=O)N(c3ccccc3C)C(=O)C21 (stereo not drawn) | -5.6 | 17.6 | 10.7 | 0.9 | x | x
CC(C)CCn1cnc2c(sc3nc4c(cc32)CSC(C)(C)C4)c1=O | -3.8 | 9.0 | 104.5* | 2.9 | -4.8 | 8.5
SMILES | p-CIP stab down | VLA-4 inh | Arr AP2 block | GASC-1 inh | Arr AP2 CP1 | GST GSH counter
COc1ccc(NC(=O)c2ccc3nc[nH]c3c2)cc1 | -10.2 | -4.8 | 60.4* | 9.5 | 13.7 | 0.5
COc1ccccc1-n1cnc2c(c1=O)c1nc3ccccc3nc1n2CCc1ccccc1 | -6.5 | -7.3 | 72.9* | 5.1 | 0.7 | 68.1*
Cc1c(C(=O)c2ccc(F)cc2F)c2ccccn2c1CCC#N | -10.1 | -19.2 | 61.8* | 8.0 | 2.8 | -4.6
COc1cc(/C=C2/C(=O)N=C(N)N2C)cc(OC)c1OC | -11.1 | -15.0 | 84.1* | 10.5 | 10.6 | 4.0
COc1cc2c(cc1NC(=O)COCC(=O)O)oc1ccccc12 | -13.8 | 11.4 | 26.9 | -4.5 | x | x
COc1ccc(NC(=O)c2cccc(S(=O)(=O)N3CCOCC3)c2)cc1 | 3.8 | 2.7 | 61.4* | 0.9 | -6.1 | -5.6
O=C1C2CC=CCC2C(=O)N1c1ccc(OCC(O)Cn2nnc3ccccc32)cc1 (stereo not drawn) | -7.9 | 11.9 | 2.9 | 5.3 | x | x
O=C(Oc1cccc(C(=S)N2CCCCC2)c1)c1ccccc1 | -12.4 | -2.7 | 56.0* | -1.8 | -0.8 | -1.5
COc1ccccc1OCCC(=O)Nc1ccc2c(c1)OCO2 | x | -14.2 | 57.0* | 6.1 | 1.1 | -0.8
COc1cccc(CN(C)CC(=O)Nc2cc3oc4ccccc4c3cc2OC)c1 | -16.8 | -8.5 | 2.6 | 0.8 | 0.6 | -0.4
COC(=O)Cc1ccc(NC(=S)N2CCCCC2C)cc1 (stereo not drawn) | -16.3 | 18.9 | 57.0* | -3.4 | -10.3 | 3.3
COc1ccc(S(=O)(=O)N2CCOCC2)cc1NC(=O)c1ccncc1 | x | 9.8 | 1.7 | 0.7 | -5.6 | -2.0
Cc1nc(C)c(C(=O)O)c(-c2cccs2)c1C(=O)O | -10.4 | -1.0 | 74.3* | 12.4 | -8.5 | -3.4
O=c1c2cnn(-c3ccc(F)cc3)c2ncn1Cc1ccc(F)cc1 | 0.0 | 4.3 | 89.9* | 0.1 | -6.2 | -1.4
COc1ccc(CN(C)C(=O)Cn2cnc3c(OCc4ccccc4)ncnc32)cc1OC | x | -8.3 | -7.5 | -27.1 | x | x
Cc1ccc([C@H]2C(C(=O)O)=C[C@@H](CC3CCCC3)N2S(=O)(=O)c2ccc(C)cc2)cc1 | x | 48.2 | -13.2 | x | x | x
O=C(CCSCCC(=O)Nc1c(F)c(F)c(F)c(F)c1F)Nc1c(F)c(F)c(F)c(F)c1F | 3.9 | -2.9 | 58.1* | -6.1 | -7.8 | -3.9
O=C(COc1ccccc1Cl)NNC(=O)c1cc(S(=O)(=O)N2CCOCC2)ccc1N1CCCC1 | 6.4 | 5.7 | 2.9 | 3.7 | x | x
COc1ccc(Cn2c(=O)[nH]c3cc(C(=O)NCCc4ccc(S(N)(=O)=O)cc4)ccc3c2=O)cc1 | 3.7 | 1.4 | 109.6* | 4.9 | -1.4 | -15.3
O=C(CC12CC3CC(CC(C3)C1)C2)NC(Cc1ccccc1)C(=O)O (stereo not drawn) | -2.2 | -2.4 | 55.0* | 8.2 | -1.2 | 8.9
CC(=O)Nc1cccc(NC(=O)C2CC(=O)N(C3CCCCC3)C2)c1 (stereo not drawn) | -4.4 | -2.4 | 60.9* | 5.1 | 9.2 | -6.3
O=C(N/N=C/c1cccc([N+](=O)[O-])c1)c1cccc(Br)c1 | 10.7 | 8.5 | 104.3* | 27.2 | 12.8 | 60.3*
CCOc1ccc(C(CC(=O)O)NC(=O)c2sc3ccccc3c2Cl)cc1 (stereo not drawn) | -0.6 | -11.2 | 104.2* | 12.5 | -4.5 | -4.4
Cc1cccc2c1NC(=O)C21OCC(CO)([N+](=O)[O-])CO1 (stereo not drawn) | 2.6 | 9.3 | 36.8 | 0.6 | x | x

Screening results from PubChem BioAssay.
